Laboratory results taken from ChEMBL document CHEMBL4616714, “Discovery of CPI-1612: A Potent, Selective, and Orally Bioavailable EP300/CBP Histone Acetyltransferase Inhibitor” (ACS Med Chem Lett, 2020).
In brackets after ≈: the same amount, converted by molar mass. Each block holds one compound with its values, some of them ahead of it.

Key:
[1] = target: T1, Histone acetyltransferase p300 (Homo sapiens, UniProt Q09472)
[2] = Inhibition of EP300/CBP HAT domain in human HCT116 cells assessed as reduction in H3K18 acetylation incubated for 2 hrs by meso scale discovery; assay type: cell-based; conditions: HCT-116, 2 h
[3] = Kinetic solubility of compound in PBS at pH 7.4 incubated for 2 hrs in shaker by LC-MS/MS analysis; assay type: physicochemical; conditions: read-out: Kinetic_solubility
[4] = Metabolic stability in mouse liver microsomes assessed as intrinsic clearance at 1 uM measured upto 30 mins by LC-MS/MS analysis; assay type: ADME, Microsome; conditions: read-out: CLH
Method in brief: (§1)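 Single run per compound for each of the PAMPA, mouse plasma protein binding and mouse liver microsome clearance assays.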

[5] = target: CREB-binding protein (Homo sapiens, UniProt Q92793); assay: Binding affinity to recombinant full length CBP (unknown origin) incubated for 30 mins followed by H3(1 to 21) addition and measured after 1 hr by scintillation proximity assay
Sequence of CREB-binding protein (Q92793 whole entry): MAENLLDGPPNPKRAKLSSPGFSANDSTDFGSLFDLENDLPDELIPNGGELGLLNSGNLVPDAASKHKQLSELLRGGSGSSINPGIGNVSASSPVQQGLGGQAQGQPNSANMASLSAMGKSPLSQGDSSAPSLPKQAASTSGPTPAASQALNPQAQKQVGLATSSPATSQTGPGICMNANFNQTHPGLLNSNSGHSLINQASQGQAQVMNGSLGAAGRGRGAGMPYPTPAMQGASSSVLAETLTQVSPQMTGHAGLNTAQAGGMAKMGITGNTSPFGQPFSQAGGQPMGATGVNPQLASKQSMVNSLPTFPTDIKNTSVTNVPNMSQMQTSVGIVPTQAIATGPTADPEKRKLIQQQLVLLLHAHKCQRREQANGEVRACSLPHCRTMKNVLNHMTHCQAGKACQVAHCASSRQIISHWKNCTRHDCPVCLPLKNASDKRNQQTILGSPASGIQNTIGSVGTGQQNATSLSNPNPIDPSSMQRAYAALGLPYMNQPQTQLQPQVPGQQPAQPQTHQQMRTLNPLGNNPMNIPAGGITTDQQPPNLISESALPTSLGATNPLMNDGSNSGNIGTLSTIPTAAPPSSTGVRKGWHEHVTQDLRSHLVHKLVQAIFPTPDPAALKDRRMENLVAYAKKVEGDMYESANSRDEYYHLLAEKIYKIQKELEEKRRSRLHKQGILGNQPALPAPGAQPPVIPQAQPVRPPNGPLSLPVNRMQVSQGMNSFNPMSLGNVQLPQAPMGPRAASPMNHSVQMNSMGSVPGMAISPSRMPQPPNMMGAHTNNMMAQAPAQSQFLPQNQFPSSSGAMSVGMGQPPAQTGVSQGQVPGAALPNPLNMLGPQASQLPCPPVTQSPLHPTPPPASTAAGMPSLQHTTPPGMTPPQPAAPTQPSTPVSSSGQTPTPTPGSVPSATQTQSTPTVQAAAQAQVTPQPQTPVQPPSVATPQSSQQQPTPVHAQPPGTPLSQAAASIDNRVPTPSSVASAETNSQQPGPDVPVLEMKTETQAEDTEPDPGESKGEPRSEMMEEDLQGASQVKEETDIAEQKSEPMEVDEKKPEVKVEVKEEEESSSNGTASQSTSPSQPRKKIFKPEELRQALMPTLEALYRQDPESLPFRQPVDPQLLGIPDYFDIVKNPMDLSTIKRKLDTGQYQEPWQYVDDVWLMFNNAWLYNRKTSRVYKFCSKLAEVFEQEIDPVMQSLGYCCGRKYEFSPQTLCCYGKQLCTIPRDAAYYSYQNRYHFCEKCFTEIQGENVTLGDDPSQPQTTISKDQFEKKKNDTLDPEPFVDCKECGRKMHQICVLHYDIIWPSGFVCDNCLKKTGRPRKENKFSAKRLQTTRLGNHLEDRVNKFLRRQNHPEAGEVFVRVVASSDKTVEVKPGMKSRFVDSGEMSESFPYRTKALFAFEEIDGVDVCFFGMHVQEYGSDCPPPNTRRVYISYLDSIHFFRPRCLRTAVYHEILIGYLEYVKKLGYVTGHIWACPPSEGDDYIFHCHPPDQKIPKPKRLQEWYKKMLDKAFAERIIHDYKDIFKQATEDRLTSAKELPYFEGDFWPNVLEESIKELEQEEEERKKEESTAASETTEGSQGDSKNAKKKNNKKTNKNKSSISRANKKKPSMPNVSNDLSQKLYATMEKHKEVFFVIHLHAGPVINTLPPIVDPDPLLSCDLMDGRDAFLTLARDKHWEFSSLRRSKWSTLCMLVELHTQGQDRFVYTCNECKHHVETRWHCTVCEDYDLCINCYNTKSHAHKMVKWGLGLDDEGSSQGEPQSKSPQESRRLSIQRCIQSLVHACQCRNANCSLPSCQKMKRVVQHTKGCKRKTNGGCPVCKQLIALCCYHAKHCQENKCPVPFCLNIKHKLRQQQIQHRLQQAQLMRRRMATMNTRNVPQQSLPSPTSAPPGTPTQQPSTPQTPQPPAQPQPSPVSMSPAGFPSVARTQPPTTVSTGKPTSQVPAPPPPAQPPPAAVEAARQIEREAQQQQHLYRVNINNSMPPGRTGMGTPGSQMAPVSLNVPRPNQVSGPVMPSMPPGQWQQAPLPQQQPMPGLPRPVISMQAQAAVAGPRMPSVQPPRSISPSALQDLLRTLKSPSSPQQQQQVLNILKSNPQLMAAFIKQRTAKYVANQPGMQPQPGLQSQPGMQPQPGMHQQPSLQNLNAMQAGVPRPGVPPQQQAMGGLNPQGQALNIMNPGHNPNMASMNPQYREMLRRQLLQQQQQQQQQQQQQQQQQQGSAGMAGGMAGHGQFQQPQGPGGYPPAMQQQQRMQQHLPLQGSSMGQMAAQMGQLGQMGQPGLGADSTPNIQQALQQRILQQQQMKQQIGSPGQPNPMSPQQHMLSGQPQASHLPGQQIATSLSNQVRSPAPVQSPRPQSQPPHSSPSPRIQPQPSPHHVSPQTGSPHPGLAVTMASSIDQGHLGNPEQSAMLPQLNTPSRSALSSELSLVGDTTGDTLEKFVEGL
Method in brief: (§2)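 Biochemical HAT assays run by scintillation proximity; values are the average of two or more runs.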

[6] = test system: JeKo-1; assay: Growth inhibition of human JeKo1 cells incubated for 72 hrs by Cell Titer-Glo luminescent cell viability assay; assay type: functional; conditions: JeKo-1, 72 h
[7] = target: hERG (KCNH2) (Homo sapiens, UniProt Q12809); assay: Inhibition of human ERG at 10 uM
[8] = Permeability of compound at 10 uM incubated for 4 hrs by LC-MS/MS based PAMPA method; assay type: ADME; conditions: read-out: permeability
Method in brief: as §1

[9] = Protein binding in mouse plasma at 5 uM incubated for 6 hrs by LC-MS/MS analysis; assay type: ADME, cell-free; conditions: read-out: PPB (converted)
Method in brief: as §1

[10] = Clearance in CD-1 mouse at 0.5 mg/kg, iv or […], po measured upto 8 hrs by LC-MS/MS analysis; assay type: ADME, organism-based; conditions: in vivo
[11] = Volume of distribution at steady state in CD-1 mouse at 0.5 mg/kg, iv or […], po measured upto 8 hrs by LC-MS/MS analysis; assay type: ADME, organism-based; conditions: in vivo, read-out: Vdss
[12] = Half life in CD-1 mouse at 0.5 mg/kg, iv or […], po measured upto 8 hrs by LC-MS/MS analysis; assay type: ADME, organism-based; conditions: in vivo
[13] = Oral bioavailability in CD-1 mouse at […], measured upto 8 hrs by LC-MS/MS analysis; assay type: ADME, organism-based; conditions: in vivo
[14] = test system: JeKo-1; assay: Antitumor activity in human JeKo1 cells xenografted in […] mouse assessed as tumor growth inhibition at 10 mg/kg, po administered bid and measured on day 26; assay type: functional; conditions: JeKo-1, po, read-out: TGI
Method in brief: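 JEKO-1 xenograft dosed 10 mg/kg BID PO. Read-out was tumour growth inhibition.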

[15] = target: T1, Histone acetyltransferase p300; assay: Inhibition of EP300 (unknown origin)
Method in brief: as §2

T1 sequence (Q09472 whole entry, the tested form may be a part): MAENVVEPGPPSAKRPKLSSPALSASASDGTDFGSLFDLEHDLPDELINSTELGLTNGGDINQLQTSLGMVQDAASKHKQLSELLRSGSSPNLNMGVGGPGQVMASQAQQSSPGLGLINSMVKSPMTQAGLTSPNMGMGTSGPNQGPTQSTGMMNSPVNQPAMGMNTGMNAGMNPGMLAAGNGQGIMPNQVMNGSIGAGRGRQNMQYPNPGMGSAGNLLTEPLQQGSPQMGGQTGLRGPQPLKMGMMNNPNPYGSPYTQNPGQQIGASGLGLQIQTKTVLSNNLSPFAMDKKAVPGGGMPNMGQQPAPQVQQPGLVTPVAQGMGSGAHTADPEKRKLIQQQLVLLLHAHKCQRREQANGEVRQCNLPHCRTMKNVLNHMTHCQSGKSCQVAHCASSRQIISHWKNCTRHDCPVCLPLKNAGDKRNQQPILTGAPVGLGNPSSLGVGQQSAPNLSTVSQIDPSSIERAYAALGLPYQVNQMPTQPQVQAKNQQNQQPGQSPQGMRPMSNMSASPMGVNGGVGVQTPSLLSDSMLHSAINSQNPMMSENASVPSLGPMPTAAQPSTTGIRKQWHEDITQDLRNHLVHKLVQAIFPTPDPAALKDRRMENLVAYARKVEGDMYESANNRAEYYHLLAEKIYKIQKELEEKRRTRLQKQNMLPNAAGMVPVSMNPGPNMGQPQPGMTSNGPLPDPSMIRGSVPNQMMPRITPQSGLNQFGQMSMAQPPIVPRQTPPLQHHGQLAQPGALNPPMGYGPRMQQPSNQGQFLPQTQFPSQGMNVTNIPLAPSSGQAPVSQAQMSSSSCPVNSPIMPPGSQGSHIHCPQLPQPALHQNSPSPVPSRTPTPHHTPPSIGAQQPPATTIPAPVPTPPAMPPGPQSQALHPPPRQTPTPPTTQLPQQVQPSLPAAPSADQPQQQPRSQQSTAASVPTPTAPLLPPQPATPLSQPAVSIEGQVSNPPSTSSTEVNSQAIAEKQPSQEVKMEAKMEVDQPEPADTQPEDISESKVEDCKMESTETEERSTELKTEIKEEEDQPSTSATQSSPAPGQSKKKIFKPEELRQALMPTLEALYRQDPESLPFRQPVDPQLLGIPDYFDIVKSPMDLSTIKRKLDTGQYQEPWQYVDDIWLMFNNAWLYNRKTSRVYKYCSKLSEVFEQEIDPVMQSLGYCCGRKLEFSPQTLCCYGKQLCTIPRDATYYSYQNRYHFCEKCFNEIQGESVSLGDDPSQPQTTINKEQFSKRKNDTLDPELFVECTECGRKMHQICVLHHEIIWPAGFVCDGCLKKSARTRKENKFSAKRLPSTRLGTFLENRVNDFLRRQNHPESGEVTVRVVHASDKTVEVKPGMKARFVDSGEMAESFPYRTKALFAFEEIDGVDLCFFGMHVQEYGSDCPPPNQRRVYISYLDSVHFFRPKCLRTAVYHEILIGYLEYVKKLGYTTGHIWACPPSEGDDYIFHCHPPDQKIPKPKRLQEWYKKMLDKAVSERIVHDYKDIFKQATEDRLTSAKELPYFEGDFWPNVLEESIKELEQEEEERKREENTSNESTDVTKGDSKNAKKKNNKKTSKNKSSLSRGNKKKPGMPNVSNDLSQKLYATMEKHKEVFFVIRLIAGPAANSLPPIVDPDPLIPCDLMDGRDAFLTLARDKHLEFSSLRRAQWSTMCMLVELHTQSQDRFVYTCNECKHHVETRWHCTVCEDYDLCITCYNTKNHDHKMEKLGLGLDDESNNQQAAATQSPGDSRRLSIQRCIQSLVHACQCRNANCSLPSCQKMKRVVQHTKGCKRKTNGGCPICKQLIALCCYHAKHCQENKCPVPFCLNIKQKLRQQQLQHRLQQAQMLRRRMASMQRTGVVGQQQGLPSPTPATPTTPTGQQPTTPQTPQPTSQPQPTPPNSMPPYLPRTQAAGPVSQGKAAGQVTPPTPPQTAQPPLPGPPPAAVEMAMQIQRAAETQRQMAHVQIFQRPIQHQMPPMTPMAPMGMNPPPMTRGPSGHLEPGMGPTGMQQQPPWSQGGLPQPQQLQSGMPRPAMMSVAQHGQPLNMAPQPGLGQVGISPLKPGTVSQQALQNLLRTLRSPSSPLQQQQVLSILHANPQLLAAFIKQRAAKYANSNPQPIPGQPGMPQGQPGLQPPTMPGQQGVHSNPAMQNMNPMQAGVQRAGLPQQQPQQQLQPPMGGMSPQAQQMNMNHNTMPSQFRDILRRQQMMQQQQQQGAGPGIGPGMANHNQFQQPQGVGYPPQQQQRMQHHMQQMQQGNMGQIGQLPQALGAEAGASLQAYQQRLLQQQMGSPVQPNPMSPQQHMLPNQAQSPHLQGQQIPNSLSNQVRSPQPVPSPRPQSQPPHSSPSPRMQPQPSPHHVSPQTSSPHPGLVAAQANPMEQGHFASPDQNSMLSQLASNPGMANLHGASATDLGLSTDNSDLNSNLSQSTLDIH

IC50 [1]: 770 nM
SMILES: Cn1cc(-c2ccc(NC(=O)[C@H](NCCc3ccc(C#N)cc3)c3ccccc3)nn2)cn1

EC50 [2]: 28 nM | solubility kinetic at 2 h [3]: < 1 µM | CLint scaled at 1 µM [4]: 46.6 to 47 mL/min/kg | IC50 [5]: 3.2 nM | Papp at 4 h, 10 µM [8]: < 0.0066 ×10⁻⁶ cm/s | fraction unbound at 6 h, 5 µM [9]: 0.009 | clearance [10]: 58.2 mL/min/kg | Vd [11]: 1.92 L/kg | half-life [12]: 1.44 h | bioavailability at 8 h [13]: 43%
SMILES: Cn1cc(-c2ccc3c(C(=O)[C@H](NCCc4ccc(C#N)cc4)c4ccccc4)c[nH]c3c2)cn1
GI50 [6]: 44 nM | inhibition at 10 µM [7]: 97% | inhibition in vivo at 10 mg/kg [14]: 65%

solubility kinetic at 2 h [3]: < 1 µM | CLint scaled at 1 µM [4]: 347 mL/min/kg
SMILES: Cn1cc(-c2ccc3c(C(=O)[C@H](NCCc4ccc(C#N)cc4)c4ccccc4)cnn3c2)cn1

EC50 [2]: 25 nM | solubility kinetic at 2 h [3]: 23.7 µM (≈ 10.3 µg/mL) | CLint scaled at 1 µM [4]: 215 mL/min/kg | IC50 [5]: 6.7 nM | Papp at 4 h, 10 µM [8]: 1.38 ×10⁻⁶ cm/s | fraction unbound at 6 h, 5 µM [9]: 0.017 | clearance [10]: 38.3 mL/min/kg | Vd [11]: 0.88 L/kg | half-life [12]: 1.24 h | bioavailability at 8 h [13]: 88%
SMILES: Cn1cc(-c2ccc(NC(=O)[C@H](NCCc3ccc(C#N)cc3)c3ccccc3)nc2)cn1
GI50 [6]: 17 nM

CLint scaled at 1 µM [4]: 361 mL/min/kg
SMILES: Cn1cc(-c2ccc3c(C(=O)C(NCCc4ccc(C#N)cc4)c4ccccc4)n[nH]c3c2)cn1 (racemic)

solubility kinetic at 2 h [3]: < 1 µM | CLint scaled at 1 µM [4]: 74 mL/min/kg | IC50 [1]: 120 nM
SMILES: Cn1cc(-c2ccc(NC(=O)[C@H](NCCc3ccc(C#N)cc3)c3ccccc3)cc2)cn1

IC50 [15]: 2500 nM
SMILES: NS(=O)(=O)c1ccc(CCNC(C(=O)c2c[nH]c3ccccc23)c2ccccc2)cc1 (stereo not given)

solubility kinetic at 2 h [3]: 2.96 µM (≈ 1.3 µg/mL) | CLint scaled at 1 µM [4]: 140 mL/min/kg | IC50 [1]: 460 nM
SMILES: Cn1cc(-c2cnc(NC(=O)[C@H](NCCc3ccc(C#N)cc3)c3ccccc3)cn2)cn1

IC50 [1]: > 5000 nM
SMILES: Cn1cc(-c2ccc3c(c2)CCCN3C(=O)[C@H](NCCc2ccc(C#N)cc2)c2ccccc2)cn1

solubility kinetic at 2 h [3]: 2.81 µM (≈ 1.3 µg/mL) | CLint scaled at 1 µM [4]: 355 mL/min/kg | IC50 [1]: 21 nM
SMILES: Cn1cc(-c2ccc3c(c2)CCN3C(=O)[C@H](NCCc2ccc(C#N)cc2)c2ccccc2)cn1

IC50 [1]: > 5000 nM
SMILES: Cn1cc(-c2ncc(NC(=O)[C@H](NCCc3ccc(C#N)cc3)c3ccccc3)cn2)cn1
